Assay results from ChEMBL document CHEMBL5608187, “Discovery of pyridoquinoxaline-based new P-gp inhibitors as coadjutant against Multi Drug Resistance in cancer” (Eur J Med Chem, 2024).

Experiments:
Format in all cases: cell-based
[1] = biological target: T1, ATP-dependent translocase ABCB1 (Homo sapiens, UniProt P08183); experiment: Inhibition of P-gp in human A498 cells assessed as increase in green fluorescence intensity at 0.1 to 10 uM incubated for 15 mins followed by incubation with EFFLUX-ID Green Detection Reagent and Hoeschst-33342 dye and measured after 30 mins by fluorescence analysis; conditions: a498, 0.25 h, dose 0.1-10 µM
T1 sequence (P08183 whole entry): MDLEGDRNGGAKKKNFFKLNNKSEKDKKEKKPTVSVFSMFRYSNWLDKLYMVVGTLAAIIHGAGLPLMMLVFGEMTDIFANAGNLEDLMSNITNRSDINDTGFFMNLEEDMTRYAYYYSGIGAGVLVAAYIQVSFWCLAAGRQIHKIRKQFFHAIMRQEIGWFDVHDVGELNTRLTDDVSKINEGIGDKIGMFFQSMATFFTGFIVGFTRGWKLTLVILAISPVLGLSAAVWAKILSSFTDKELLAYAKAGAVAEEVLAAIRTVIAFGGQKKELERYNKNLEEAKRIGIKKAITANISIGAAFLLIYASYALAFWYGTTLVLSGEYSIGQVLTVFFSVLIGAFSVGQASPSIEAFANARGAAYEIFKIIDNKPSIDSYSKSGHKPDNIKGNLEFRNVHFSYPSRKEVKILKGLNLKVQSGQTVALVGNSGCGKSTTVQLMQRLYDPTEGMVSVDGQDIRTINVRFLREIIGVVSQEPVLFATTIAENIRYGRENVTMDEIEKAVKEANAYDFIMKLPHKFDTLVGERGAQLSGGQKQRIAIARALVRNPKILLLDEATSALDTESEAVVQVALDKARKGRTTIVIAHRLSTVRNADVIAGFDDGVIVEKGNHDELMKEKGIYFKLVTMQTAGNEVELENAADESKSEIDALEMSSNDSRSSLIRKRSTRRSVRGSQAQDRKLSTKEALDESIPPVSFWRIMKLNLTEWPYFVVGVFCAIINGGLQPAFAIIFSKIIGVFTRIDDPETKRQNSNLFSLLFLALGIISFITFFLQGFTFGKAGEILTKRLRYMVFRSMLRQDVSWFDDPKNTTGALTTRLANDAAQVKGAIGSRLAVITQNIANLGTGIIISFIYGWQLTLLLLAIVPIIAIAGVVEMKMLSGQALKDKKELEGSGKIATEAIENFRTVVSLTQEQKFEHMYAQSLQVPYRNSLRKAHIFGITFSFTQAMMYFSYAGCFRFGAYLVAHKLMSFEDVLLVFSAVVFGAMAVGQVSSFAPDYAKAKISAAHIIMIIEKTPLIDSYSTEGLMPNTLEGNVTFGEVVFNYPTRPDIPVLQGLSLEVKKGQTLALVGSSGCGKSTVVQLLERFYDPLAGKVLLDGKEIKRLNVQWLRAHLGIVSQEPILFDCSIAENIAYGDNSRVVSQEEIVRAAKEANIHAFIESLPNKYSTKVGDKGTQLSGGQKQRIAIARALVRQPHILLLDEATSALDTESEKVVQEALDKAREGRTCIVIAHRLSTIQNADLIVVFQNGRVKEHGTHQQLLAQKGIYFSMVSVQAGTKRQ
Outline: (§1)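 5000 cells/well in phenol-red-free medium plated 24 h before; compounds 0.1, 1, 10 µM for 15 min, then EFLUXX-ID Green reagent (1:200) plus Hoechst-33342 1 µg/mL, 30 min 37 °C. Widefield imaging; median green intensity from 250 cells per well normalized to untreated wells. Mean ± SD of three wells; one-tailed t-test.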

[2] = biological target: T1, ATP-dependent translocase ABCB1; experiment: Inhibition of P-gp in human HCT-15 cells assessed as increase in green fluorescence intensity at 0.1 to 10 uM incubated for 15 mins followed by incubation with EFFLUX-ID Green Detection Reagent and Hoeschst-33342 dye and measured after 30 mins by fluorescence analysis; conditions: hct-15, 0.25 h, dose 0.1-10 µM; outline: as §1
[3] = biological target: T1, ATP-dependent translocase ABCB1; experiment: Inhibition of P-gp in human CAKI-2 cells assessed as increase in green fluorescence intensity at 0.1 to 10 uM incubated for 15 mins followed by incubation with EFFLUX-ID Green Detection Reagent and Hoeschst-33342 dye and measured after 30 mins by fluorescence analysis; conditions: caki-2, 0.25 h, dose 0.1-10 µM; outline: as §1
[4] = biological target: T1, ATP-dependent translocase ABCB1; experiment: Inhibition of P-gp in human HT1197 cells assessed as increase in green fluorescence intensity at 0.1 to 10 uM incubated for 15 mins followed by incubation with EFFLUX-ID Green Detection Reagent and Hoeschst-33342 dye and measured after 30 mins by fluorescence analysis; conditions: ht1197, 0.25 h, dose 0.1-10 µM; outline: as §1

inhibition (INH) [1] | inhibition (INH) [2] | inhibition (INH) [3] | inhibition (INH) [4] | SMILES
Not Active | Active | Active | Active | COC(=O)c1ccccc1SCc1nc2cc3cccnc3cc2nc1CSc1ccccc1C(=O)OC
Not Active | Active | Active | Active | N#Cc1ccc(OCc2nc3cc4cccnc4cc3nc2COc2ccc(C#N)cc2)cc1
Not Active | Active | Active | Active | O=C(Nc1ccc(Cl)c(Cl)c1)c1ccccc1OCc1nc2cc3cccnc3cc2nc1COc1ccccc1C(=O)Nc1ccc(Cl)c(Cl)c1
Not Active | Active | Active | Active | COc1cc(NC(=O)c2cc(Cl)ccc2OCc2nc3cc4cccnc4cc3nc2COc2ccc(Cl)cc2C(=O)Nc2cc(OC)c(OC)c(OC)c2)cc(OC)c1OC
Not Active | Active | Active | Active | COc1cc(NC(=O)c2cc(Cl)ccc2OCc2nc3cc4cccnc4cc3nc2COc2ccc(Cl)cc2C(=O)Nc2cc(OC)cc(OC)c2)cc(OC)c1
Not Active | Active | Active | Active | COc1ccc(NC(=O)c2ccccc2OCc2nc3cc4cccnc4cc3nc2COc2ccccc2C(=O)Nc2ccc(OC)cc2)cc1
Not Active | Active | Active | Active | COC(=O)c1ccc(OCc2nc3cc4cccnc4cc3nc2COc2ccc(C(=O)OC)cc2OC)c(OC)c1
Not Active | Active | Active | Active | COc1ccc(NC(=O)c2cc(Cl)ccc2OCc2nc3cc4cccnc4cc3nc2COc2ccc(Cl)cc2C(=O)Nc2ccc(OC)cc2)cc1
